AF4-AF9 inh = MLL-AF4/AF9 protein interaction inhibition. P42568. AlphaScreen, biotin-AF4 peptide binding to FLAG-AF9. hit rate 0.47% among 350,000. inhibition, % at 10 µM. AID 651704;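 active = every replicate reaching a set inhibition limit, whatever the replicate mean, cut at about 25% in these data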;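 also: 0% = plate neutral control median and 100% = total signal loss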
RAD52 inh = RAD52 (human) annealing inhibition | inhibition, % at 18.7 µM | recombinant RAD52 DNA annealing, FRET fluorescence | P43351 | hit rate 0.46% among 360,000 | AID 651710;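 active = every replicate showing at least 50% inhibition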
GSIS activator = primary screen for activators of insulin secretion dependent on glucose, INS-1E cells, GLuc reporter luminescence; hit rate 0.61% among 370,000; activation, % at 16.6 µM; INS-1E GLuc reporter insulin secretion, 2-3 h;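 active = lowest replicate activation of at least 40%, so every replicate reaches that level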;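 also: 0% = median of neutral control wells and 100% = median of IBMX positive control wells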
S100A4 inh HTS = blocks human S100A4 binding to myosin IIA peptide | P26447 | S100A4/TAMRA-MyoIIA peptide fluorescence polarization | inhibition, % at 10.7 µM | hit rate 0.14% among 360,000;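 active = mean inhibition of at least 70% across replicates, with every replicate also reaching that level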
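Assay system: human S100A4 monomer with TAMRA-labelled myosin IIA peptide / Buffer or medium: Calcium-containing HEPES buffer, pH 7.2 / Reagent: TAMRA-labelled myosin IIA heavy-chain peptide probe, 5 nM / Compound: one dose per compound / Timing: polarization read 5 min after assay mix addition, stable 5–60 min / Benchmarks: neutral control DMSO, positive control TFP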
RAD54 inh = inhibitors of human RAD54 branch migration | hit rate 0.14% among 360,000 | inhibition, % at 10.4 µM | RAD54 Holliday junction branch migration, FAM/BHQ fluorescence | Q92698 | AID 602329;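 active = mean normalized replicate activity at least 40 and at least half of replicates scoring 40 or more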;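 also: 0% = median of neutral control wells and 100% = median of positive control wells; inhibitors cause a drop in the FAM fluorescence signal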
Numbers without * were called inactive; i = inactive; . = no result shown; ! = a repeat was not active. Only some compounds are listed: those with a hit (about 1.3% of all), similar ones and a draw of the others.

SMILES	AF4-AF9 inh	RAD52 inh	GSIS activator	S100A4 inh HTS	RAD54 inh
O=S(=O)(c1ccc(F)cc1)N1CCCCN2[C@H](C1)[C@H](c1ccc(-c3cncnc3)cc1)[C@@H]2CO	-3	-9	-9	0	13
C/C=C/c1ccc2c(c1)O[C@@H](CN(C)C(=O)C1CCCCC1)[C@H](C)CN([C@H](C)CO)S2(=O)=O	5	6	-29	-4	-4
CCCn1c(=O)c2ccccc2n2c(SCCNCCO)nnc12	27*	16	-1	-1	8
N#Cc1nc(N2CCOCC2)nc(N2CCOCC2)n1	.	.	57*	.	2
C[C@H]1CN([C@@H](C)CO)C(=O)c2cc(NC(=O)C3CCCCC3)ccc2O[C@@H]1CN(C)C(=O)Nc1ccccc1	-11	13	8	-23	5
COc1ccc(-c2cc3ccccc3oc2=O)cc1NC(=S)NC(=O)c1ccc2c(c1)OCCO2	.	.	94*	.	16
CSc1ccc(C(=O)C2CCCN(C(=O)c3ccc4c(c3)no[n+]4[O-])C2)cc1 (centres undefined)	6	-17	42*	-3	0
COc1ccc(S(=O)(=O)N2CCC3(CC2)CN(C(=O)CN(C)C)[C@H](CO)c2c3c3ccc(OC)cc3n2C)cc1	33*	57*	3	7	.
Cc1ccc(S(=O)(=O)Nc2ccc3c(c2)C(=O)N([C@@H](C)CO)C[C@@H](C)[C@@H](CN(C)S(=O)(=O)c2cccs2)OCCCC[C@@H](C)O3)cc1	-3	13	0	-23	-1
C[C@@H]1CN([C@@H](C)CO)S(=O)(=O)c2ccc(-c3ccccc3)cc2O[C@H]1CN(C)CC1CCCC1	0	3	-2	-2	2
CN(C)c1ccc(C=Cc2nccc3ccccc23)cc1	2	i	-24	88*	-29
CC(C)c1ccc(NC(=O)C2=CC=CN3CCS(=O)(=O)N=C23)cc1	0	-1	50*	3	.
CC(C)c1ccc(N2C(=O)C(Cl)=C(N3CCOCC3)C2=O)cc1	38*	-25	-21	-4	.
CCc1ccc(OCC(=O)NC(=S)Nc2ccc(F)cc2)c(Br)c1	.	.	59*	.	1
CN(C)CC(=O)Nc1ccc2c(c1)[C@@H]1C[C@@H](CC(=O)NCc3ccc4c(c3)OCO4)O[C@@H](CO)[C@@H]1O2	3	5	4	-4	7
C[C@@H]1CN([C@@H](C)CO)C(=O)c2c(c3ccccc3n2C)-c2ccccc2CO[C@@H]1CN(C)C(=O)[C@@H](Cc1ccccc1)N(C)C	12	13	3	38	-9
CCN(CC)Cc1c(C(=O)N/N=C(\C)c2ccncc2)nnn1-c1nonc1N	43*	-2	-7	-1	.
N#C[C@H]1[C@@H](c2ccccc2-c2cccc(F)c2)[C@@H](CO)N1C(=O)c1cccnc1	-3	-7	-3	-55	.
C[C@H](CO)N1C[C@H](C)[C@H](CN(C)S(C)(=O)=O)Oc2ccc(NC(=O)Cc3cn(C)c4ccccc34)cc2C1=O	-5	12	10	-2	3
O=C(CSc1nc2ccccc2c(=O)n1CC1CCCO1)NCc1ccccc1 (centres undefined)	-8	-2	143*	1	3
CCOc1ccc(NCc2cccn2-c2nnc(N3CCC(C(=O)NCCCN4CCCCC4)CC3)s2)cc1	33*	24	7	-3	9
Cc1ccc(/C=C2\SC(=S)N(CCCC(=O)Nc3cc(C)on3)C2=O)cc1	-1	-5	10	-4	6
O=C(Nc1ccccc1F)N[C@H]1CC[C@H](CCNC(=O)C2CCC2)O[C@H]1CO	-1	5	19	7	-6
Cc1ccccc1S(=O)(=O)N1CC[C@@H]2[C@H]1c1cc(-c3cccc(C#N)c3)ccc1N(C)[C@H]2CO	-2	8	14	5	-5
C#CCOCCOCCOCCNc1nc(N2CCN(C(=O)[C@H](CCCCN)n3cc(CN)nn3)CC2)nc(N2CCN(C(=O)[C@H](CCCCN)n3cc([C@@H](N)CC(N)=O)nn3)CC2)n1	40*	44	-1	-3	-36
SMILES	AF4-AF9 inh	RAD52 inh	GSIS activator	S100A4 inh HTS	RAD54 inh
CN1CCN(C(=O)C[C@@H]2C[C@H]3c4cc(NC(=O)C5CCOCC5)ccc4O[C@H]3[C@@H](CO)O2)CC1	1	1	8	-8	-6
C[C@@H]1CN([C@@H](C)CO)S(=O)(=O)c2ccc(C#C[C@@H](C)O)cc2O[C@@H]1CN(C)C(=O)C1CC1	-5	4	6	68	-9
O=C(NCc1ccccc1)C1(C(F)(F)F)C/C(=C/CCO)CCCO1 (centres undefined)	-6	-3	-1	6	0
C[C@@H]1CN([C@H](C)CO)C(=O)c2cc(C#CC3CC3)cnc2O[C@@H]1CN(C)S(C)(=O)=O	-7	13	4	117*	6
CCOC(=O)c1c(C)[nH]c(C(=O)COC(=O)/C=C/c2ccc(O)c(OC)c2)c1C	.	.	3	.	.
COc1ccc(S(=O)(=O)Nc2ccc3c(c2)C(=O)N([C@H](C)CO)C[C@@H](C)[C@H](CN(C)Cc2ccc(Oc4ccccc4)cc2)O3)cc1	2	21	-10	24	7
O=C(Cn1c(COc2ccccc2)nc2ccccc21)Nc1cc(Cl)cc(Cl)c1	.	.	68*	.	-2
O=C(Nc1ccc(C(F)(F)F)cc1)N1C[C@@H]2N[C@H](C1)C2c1ccc(-c2cccnc2)cc1 (some centres undefined)	.	.	-23	.	.
Cc1ccc(-c2nc(C#N)c(NCC3CCCO3)o2)cc1 (centres undefined)	2	-3	40*	5	.
CC(C)(C)OC(=O)N[C@@H](Cc1ccccc1)c1nnc(S(=O)(=O)Cc2ccccc2)o1	.	.	169*	.	.
COc1cc2c3nnc(-c4ccccc4)c-3cn(Cc3ccc(F)cc3)c2cc1OC	1	i	-25	-3	.
Cc1noc(C)c1S(=O)(=O)Nc1ccc2c(c1)C(=O)N([C@@H](C)CO)C[C@H](C)[C@@H](CN(C)S(=O)(=O)c1ccc(F)cc1)OCCCC[C@H](C)O2	0	75*	-13	-16	-5
C[C@H](CO)N1C[C@H](C)[C@H](CN(C)Cc2ccc(-c3ccccc3)cc2)Oc2ccc(NC(=O)CCCN(C)C)cc2C1=O	8	22	27	-7	23
CC(C)Cc1cc(C(=O)NCCCN2CCOCC2)no1	0	1	.	151*	-1
COc1ccccc1-c1cnc2c(Nc3cccc(OC(F)(F)C(F)F)c3)nccn12	5	-58	79*	-3	4
COC(=O)C[C@H]1CC[C@H](NS(=O)(=O)c2ccc(OC)cc2)[C@H](CO)O1	-3	-3	1	7	5
C[C@H]1CN([C@@H](C)CO)C(=O)CCCn2nncc2CO[C@H]1CN(C)S(=O)(=O)c1ccc2c(c1)OCCCO2	1	-9	-2	117*!	3
C[C@H]1CN([C@@H](C)CO)C(=O)CCCn2nncc2CO[C@@H]1CN(C)C	1	0	-11	-11	8
O=C1C=C(N2CCOCC2)c2ccccc2C1=O	3	-5	-15	-8	10
Cc1ccc(S(=O)(=O)c2ccc([N+](=O)[O-])o2)cc1	3	0	99*	-5	.

Bioassay records deposited in PubChem by Broad Institute.
